Laboratory results: ChEMBL document CHEMBL1782036, “Atovaquone derivatives as potent cytotoxic and apoptosis inducing agents” (Bioorg Med Chem Lett, 2009)

Tested on: IMR-90
Assay: Antiproliferative activity against human IMR90 cells after 72 hrs by MTT assay
Format: cell-based
Details: IMR-90, 72 h

SMILES | IC50
O=C1C=C(N2CCN(c3ccccc3)CC2)C(=O)c2c(O)ccc(O)c21 | > 50 µM
COc1ccccc1N1CCN(C2=CC(=O)c3cccc(O)c3C2=O)CC1 | > 50 µM
Cc1ccccc1N1CCN(C2=CC(=O)c3cccc(O)c3C2=O)CC1 | > 50 µM

Tested on: DU-145
Assay: Induction of apoptosis in human DU145 cells at 5 uM assessed as dead cell level after 72 hrs by AnnexinV conjugated 7- AAD staining by flow cytometry
Format: functional
Details: not given
Outline: (§1)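 Du145 human prostate carcinoma cells exposed to compound for 72 h, then stained with Annexin V and 7-AAD and analysed by flow cytometry. Annexin V detects phosphatidylserine externalised to the outer membrane leaflet, and 7-AAD enters only membrane-compromised cells. Dead cells were those positive for both stains. Untreated cells served as control.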

SMILES | Activity
O=C1C=C(N2CCN(c3ccccc3)CC2)C(=O)c2c(O)ccc(O)c21 | 1.39%
COc1ccccc1N1CCN(C2=CC(=O)c3cccc(O)c3C2=O)CC1 | 5.08%
Cc1ccccc1N1CCN(C2=CC(=O)c3cccc(O)c3C2=O)CC1 | 11.08%

Tested on: DU-145
Assay: Induction of apoptosis in human DU145 cells at 10 uM assessed as late apoptosis/ necrotic cells level after 72 hrs by AnnexinV conjugated 7- AAD staining by flow cytometry
Format: functional
Details: not given
Outline: (§2)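 Du145 cells were treated for 72 h and stained with Annexin V conjugate plus 7-AAD. Flow cytometry read PS externalization and membrane integrity, scoring cells as live (double negative), early apoptotic, or late apoptotic/necrotic (double positive). Untreated cells served as the control.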

SMILES | Activity
O=C1C=C(N2CCN(c3ccccc3)CC2)C(=O)c2c(O)ccc(O)c21 | 84.76%
COc1ccccc1N1CCN(C2=CC(=O)c3cccc(O)c3C2=O)CC1 | 62.93%
Cc1ccccc1N1CCN(C2=CC(=O)c3cccc(O)c3C2=O)CC1 | 59.33%

Tested on: DU-145
Assay: Induction of apoptosis in human DU145 cells at 10 uM assessed as early apoptosis level after 72 hrs by AnnexinV conjugated 7- AAD staining by flow cytometry
Format: functional
Details: not given
Outline: as §2

SMILES | Activity
O=C1C=C(N2CCN(c3ccccc3)CC2)C(=O)c2c(O)ccc(O)c21 | 13.77%
COc1ccccc1N1CCN(C2=CC(=O)c3cccc(O)c3C2=O)CC1 | 10.13%
Cc1ccccc1N1CCN(C2=CC(=O)c3cccc(O)c3C2=O)CC1 | 18.28%

Tested on: DU-145
Assay: Growth inhibition of human DU145 cells after 72 hrs by MTT assay
Format: functional, cell-based
Details: DU-145, 72 h
Outline: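 Du145 human prostate carcinoma cells were screened by MTT cell-growth inhibition assay. IC50 values are means of three experiments.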

SMILES | IC50
O=C1C=C(N2CCN(c3ccccc3)CC2)C(=O)c2c(O)ccc(O)c21 | 1.3 µM
COc1ccccc1N1CCN(C2=CC(=O)c3cccc(O)c3C2=O)CC1 | 1.8 µM
Cc1ccccc1N1CCN(C2=CC(=O)c3cccc(O)c3C2=O)CC1 | 2.3 µM

Tested on: HT-29
Assay: Antiproliferative activity against human HT-29 cells after 72 hrs by MTT assay
Format: functional, cell-based
Details: HT-29, 72 h

SMILES | IC50
O=C1C=C(N2CCN(c3ccccc3)CC2)C(=O)c2c(O)ccc(O)c21 | 2.6 µM
COc1ccccc1N1CCN(C2=CC(=O)c3cccc(O)c3C2=O)CC1 | 2.8 µM
Cc1ccccc1N1CCN(C2=CC(=O)c3cccc(O)c3C2=O)CC1 | 2.8 µM

Tested on: MOLT-4
Assay: Antiproliferative activity against human MOLT4 cells after 72 hrs by MTT assay
Format: functional, cell-based
Details: MOLT-4, 72 h

SMILES | IC50
O=C1C=C(N2CCN(c3ccccc3)CC2)C(=O)c2c(O)ccc(O)c21 | > 50 µM
COc1ccccc1N1CCN(C2=CC(=O)c3cccc(O)c3C2=O)CC1 | 25.8 µM
Cc1ccccc1N1CCN(C2=CC(=O)c3cccc(O)c3C2=O)CC1 | > 50 µM

Tested on: DU-145
Assay: Induction of apoptosis in human DU145 cells at 5 uM assessed as live cell level after 72 hrs by AnnexinV conjugated 7- AAD staining by flow cytometry
Format: functional
Details: not given
Outline: as §2

SMILES | Activity
O=C1C=C(N2CCN(c3ccccc3)CC2)C(=O)c2c(O)ccc(O)c21 | 7.48%
COc1ccccc1N1CCN(C2=CC(=O)c3cccc(O)c3C2=O)CC1 | 46.26%
Cc1ccccc1N1CCN(C2=CC(=O)c3cccc(O)c3C2=O)CC1 | 69.54%

Tested on: DU-145
Assay: Induction of apoptosis in human DU145 cells at 5 uM assessed as late apoptosis/ necrotic cells level after 72 hrs by AnnexinV conjugated 7- AAD staining by flow cytometry
Format: functional
Details: not given
Outline: as §2

SMILES | Activity
O=C1C=C(N2CCN(c3ccccc3)CC2)C(=O)c2c(O)ccc(O)c21 | 71.34%
COc1ccccc1N1CCN(C2=CC(=O)c3cccc(O)c3C2=O)CC1 | 42.79%
Cc1ccccc1N1CCN(C2=CC(=O)c3cccc(O)c3C2=O)CC1 | 15.49%

Tested on: DU-145
Assay: Induction of apoptosis in human DU145 cells at 5 uM assessed as early apoptosis level after 72 hrs by AnnexinV conjugated 7- AAD staining by flow cytometry
Format: functional
Details: not given
Outline: as §2

SMILES | Activity
O=C1C=C(N2CCN(c3ccccc3)CC2)C(=O)c2c(O)ccc(O)c21 | 19.8%
COc1ccccc1N1CCN(C2=CC(=O)c3cccc(O)c3C2=O)CC1 | 5.88%
Cc1ccccc1N1CCN(C2=CC(=O)c3cccc(O)c3C2=O)CC1 | 3.89%

Tested on: not listed separately
Assay: Antiproliferative activity against human L78 cells after 72 hrs by MTT assay
Format: functional, cell-based
Details: L78, 72 h

SMILES | IC50
O=C1C=C(N2CCN(c3ccccc3)CC2)C(=O)c2c(O)ccc(O)c21 | 1.9 µM
COc1ccccc1N1CCN(C2=CC(=O)c3cccc(O)c3C2=O)CC1 | 4.6 µM
Cc1ccccc1N1CCN(C2=CC(=O)c3cccc(O)c3C2=O)CC1 | 15.1 µM

Tested on: U-251
Assay: Antiproliferative activity against human U251 cells after 72 hrs by MTT assay
Format: functional, cell-based
Details: U-251, 72 h

SMILES | IC50
O=C1C=C(N2CCN(c3ccccc3)CC2)C(=O)c2c(O)ccc(O)c21 | 6.1 µM
COc1ccccc1N1CCN(C2=CC(=O)c3cccc(O)c3C2=O)CC1 | 4.4 µM
Cc1ccccc1N1CCN(C2=CC(=O)c3cccc(O)c3C2=O)CC1 | 10.2 µM

Tested on: A549
Assay: Antiproliferative activity against human A549 cells after 72 hrs by MTT assay
Format: functional, cell-based
Details: A549, 72 h

SMILES | IC50
O=C1C=C(N2CCN(c3ccccc3)CC2)C(=O)c2c(O)ccc(O)c21 | 1.7 µM
COc1ccccc1N1CCN(C2=CC(=O)c3cccc(O)c3C2=O)CC1 | 3.6 µM
Cc1ccccc1N1CCN(C2=CC(=O)c3cccc(O)c3C2=O)CC1 | 5.3 µM

Tested on: MCF7
Assay: Antiproliferative activity against human MCF7 cells after 72 hrs by MTT assay
Format: functional, cell-based
Details: MCF7, 72 h

SMILES | IC50
O=C1C=C(N2CCN(c3ccccc3)CC2)C(=O)c2c(O)ccc(O)c21 | 3 µM
COc1ccccc1N1CCN(C2=CC(=O)c3cccc(O)c3C2=O)CC1 | 5.6 µM
Cc1ccccc1N1CCN(C2=CC(=O)c3cccc(O)c3C2=O)CC1 | 9.7 µM

Tested on: SGC-7901
Assay: Antiproliferative activity against human SGC7901 cells after 72 hrs by MTT assay
Format: functional, cell-based
Details: SGC-7901, 72 h

SMILES | IC50
O=C1C=C(N2CCN(c3ccccc3)CC2)C(=O)c2c(O)ccc(O)c21 | 2.5 µM
COc1ccccc1N1CCN(C2=CC(=O)c3cccc(O)c3C2=O)CC1 | 6.8 µM
Cc1ccccc1N1CCN(C2=CC(=O)c3cccc(O)c3C2=O)CC1 | 5.3 µM

Tested on: OS-RC-2
Assay: Antiproliferative activity against human OS-RC2 cells after 72 hrs by MTT assay
Format: functional, cell-based
Details: OS-RC-2, 72 h

SMILES | IC50
O=C1C=C(N2CCN(c3ccccc3)CC2)C(=O)c2c(O)ccc(O)c21 | 1.5 µM
COc1ccccc1N1CCN(C2=CC(=O)c3cccc(O)c3C2=O)CC1 | 1.9 µM
Cc1ccccc1N1CCN(C2=CC(=O)c3cccc(O)c3C2=O)CC1 | 4.4 µM

Tested on: KB
Assay: Antiproliferative activity against human KB cells after 72 hrs by MTT assay
Format: functional, cell-based
Details: not given

SMILES | IC50
O=C1C=C(N2CCN(c3ccccc3)CC2)C(=O)c2c(O)ccc(O)c21 | 1.4 µM
COc1ccccc1N1CCN(C2=CC(=O)c3cccc(O)c3C2=O)CC1 | 2.8 µM
Cc1ccccc1N1CCN(C2=CC(=O)c3cccc(O)c3C2=O)CC1 | 6.6 µM

Tested on: DU-145
Assay: Induction of apoptosis in human DU145 cells at 10 uM assessed as dead cell level after 72 hrs by AnnexinV conjugated 7- AAD staining by flow cytometry
Format: functional
Details: not given
Outline: as §1

SMILES | Activity
O=C1C=C(N2CCN(c3ccccc3)CC2)C(=O)c2c(O)ccc(O)c21 | 0.53%
COc1ccccc1N1CCN(C2=CC(=O)c3cccc(O)c3C2=O)CC1 | 3.4%
Cc1ccccc1N1CCN(C2=CC(=O)c3cccc(O)c3C2=O)CC1 | 3.64%

Tested on: HepG2
Assay: Antiproliferative activity against human HepG2 cells after 72 hrs by MTT assay
Format: functional, cell-based
Details: HepG2, 72 h

SMILES | IC50
O=C1C=C(N2CCN(c3ccccc3)CC2)C(=O)c2c(O)ccc(O)c21 | 5.4 µM
COc1ccccc1N1CCN(C2=CC(=O)c3cccc(O)c3C2=O)CC1 | 3.9 µM
Cc1ccccc1N1CCN(C2=CC(=O)c3cccc(O)c3C2=O)CC1 | 10.3 µM

Tested on: HeLa
Assay: Antiproliferative activity against human HeLa cells after 72 hrs by MTT assay
Format: functional, cell-based
Details: not given

SMILES | IC50
O=C1C=C(N2CCN(c3ccccc3)CC2)C(=O)c2c(O)ccc(O)c21 | 2.1 µM
COc1ccccc1N1CCN(C2=CC(=O)c3cccc(O)c3C2=O)CC1 | 6.5 µM
Cc1ccccc1N1CCN(C2=CC(=O)c3cccc(O)c3C2=O)CC1 | 7.2 µM

Tested on: HT-1080
Assay: Antiproliferative activity against human HT1080 cells after 72 hrs by MTT assay
Format: functional, cell-based
Details: HT-1080, 72 h

SMILES | IC50
O=C1C=C(N2CCN(c3ccccc3)CC2)C(=O)c2c(O)ccc(O)c21 | 2.8 µM
COc1ccccc1N1CCN(C2=CC(=O)c3cccc(O)c3C2=O)CC1 | 5.1 µM
Cc1ccccc1N1CCN(C2=CC(=O)c3cccc(O)c3C2=O)CC1 | 11 µM

Tested on: DU-145
Assay: Induction of apoptosis in human DU145 cells at 10 uM assessed as live cell level after 72 hrs by AnnexinV conjugated 7- AAD staining by flow cytometry
Format: functional
Details: not given
Outline: as §2

SMILES | Activity
O=C1C=C(N2CCN(c3ccccc3)CC2)C(=O)c2c(O)ccc(O)c21 | 0.95%
COc1ccccc1N1CCN(C2=CC(=O)c3cccc(O)c3C2=O)CC1 | 23.55%
Cc1ccccc1N1CCN(C2=CC(=O)c3cccc(O)c3C2=O)CC1 | 18.75%
